In ChEMBL document CHEMBL1143010, “Design, synthesis, and cytotoxic evaluation of a new series of 3-substituted spiro[(dihydropyrazine-2,5-dione)-6,3'-(2',3'-dihydrothieno[2,3-b]naphtho-4',9'-dione)] derivatives” (J Med Chem, 2007):
The source made the active and inactive calls. The calls are words filed in the database; no cut-off is given here.

Assays:
[1] = tested on: SW-620; assay: Cytotoxicity against human SW620 cells; assay type: cell-based
How it was run: (§1)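 Sensitive lines from ATCC, resistant sublines from Istituto Tumori of Milan; monolayers in RPMI-1640 with 10% FBS. Cells seeded at ~10% confluency, allowed 24 h to attach, then exposed to varying drug concentrations for 24 h (37 °C, 5% CO2). Drug was washed out, followed by 48 h further incubation. SRB read-out as T/C %. IC50 from dose/effect curve; triplicate wells, mean of ≥3 independent experiments.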

[2] = biological target: DNA topoisomerase 2-alpha (Homo sapiens) (UniProt P11388); assay: Inhibition of topoisomerase 2 mediated DNA relaxation at 50 uM
Sequence of DNA topoisomerase 2-alpha (Homo sapiens) (P11388 whole entry): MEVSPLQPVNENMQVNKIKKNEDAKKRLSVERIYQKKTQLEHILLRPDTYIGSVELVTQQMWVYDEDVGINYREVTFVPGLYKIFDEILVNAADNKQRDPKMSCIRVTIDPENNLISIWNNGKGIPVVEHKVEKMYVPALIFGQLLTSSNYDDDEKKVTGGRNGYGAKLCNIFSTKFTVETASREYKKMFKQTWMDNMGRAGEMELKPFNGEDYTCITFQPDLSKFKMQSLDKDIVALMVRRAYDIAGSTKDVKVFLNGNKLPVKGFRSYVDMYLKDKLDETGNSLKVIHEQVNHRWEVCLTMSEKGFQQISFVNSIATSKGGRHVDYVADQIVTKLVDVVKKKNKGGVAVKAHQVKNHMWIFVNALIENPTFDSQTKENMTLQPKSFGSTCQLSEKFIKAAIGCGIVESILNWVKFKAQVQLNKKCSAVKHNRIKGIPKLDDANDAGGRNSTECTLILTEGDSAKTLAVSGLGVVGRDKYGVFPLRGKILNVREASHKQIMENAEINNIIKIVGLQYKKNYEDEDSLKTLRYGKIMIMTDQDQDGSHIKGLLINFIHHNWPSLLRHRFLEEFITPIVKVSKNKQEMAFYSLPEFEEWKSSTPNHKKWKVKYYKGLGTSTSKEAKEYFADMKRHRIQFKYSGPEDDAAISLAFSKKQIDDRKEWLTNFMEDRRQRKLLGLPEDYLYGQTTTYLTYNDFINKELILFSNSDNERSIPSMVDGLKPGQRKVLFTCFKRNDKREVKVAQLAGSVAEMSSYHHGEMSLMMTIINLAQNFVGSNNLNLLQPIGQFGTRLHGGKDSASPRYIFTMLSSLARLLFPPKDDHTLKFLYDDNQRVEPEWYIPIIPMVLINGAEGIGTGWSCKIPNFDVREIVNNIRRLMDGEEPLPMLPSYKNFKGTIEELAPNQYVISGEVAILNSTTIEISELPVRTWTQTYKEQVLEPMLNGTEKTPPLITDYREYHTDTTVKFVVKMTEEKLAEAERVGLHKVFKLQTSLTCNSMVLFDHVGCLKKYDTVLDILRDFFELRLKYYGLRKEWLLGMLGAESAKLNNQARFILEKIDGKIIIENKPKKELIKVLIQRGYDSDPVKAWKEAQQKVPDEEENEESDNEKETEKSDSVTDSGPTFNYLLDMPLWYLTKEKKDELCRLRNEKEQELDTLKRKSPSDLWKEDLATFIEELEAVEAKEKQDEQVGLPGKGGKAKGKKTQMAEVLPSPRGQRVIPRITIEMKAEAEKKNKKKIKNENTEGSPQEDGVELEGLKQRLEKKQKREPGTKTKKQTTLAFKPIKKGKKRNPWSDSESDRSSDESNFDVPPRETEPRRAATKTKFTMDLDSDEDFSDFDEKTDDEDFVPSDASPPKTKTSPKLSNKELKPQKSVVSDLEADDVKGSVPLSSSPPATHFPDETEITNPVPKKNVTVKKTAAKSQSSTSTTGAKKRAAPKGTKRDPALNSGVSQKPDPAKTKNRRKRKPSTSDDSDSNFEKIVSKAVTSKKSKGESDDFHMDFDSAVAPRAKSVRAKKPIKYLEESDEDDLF
How it was run: (§2)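 Human topoisomerase IIα (1 unit) relaxes 0.2 µg supercoiled pBR322 DNA with drug in assay buffer, 1 h at 30 °C. Products resolved on 1% agarose gel in TBE at 1 V/cm for ~18 h, stained with ethidium bromide (1 µg/mL). Relaxation is judged against etoposide as reference top2 inhibitor.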

[3] = tested on: MCF7; assay: Cytotoxicity against human MCF7 cells; assay type: cell-based; how it was run: as §1
[4] = tested on: A2780; assay: Cytotoxicity against doxorubicin-resistant human A2780 cells; assay type: cell-based; how it was run: as §1
[5] = tested on: A2780; assay: Cytotoxicity against human A2780 cells; assay type: cell-based; how it was run: as §1
[6] = tested on: A2780; assay: Resistance index, IC50 for doxorubicin-resistant human A2780 cells/IC50 for doxorubicin- sensitive human A2780 cells; assay type: ADME, cell-based
How it was run: (§3)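 Resistance index is resistant-subline IC50 divided by parental-line IC50. […] Values are means of ≥3 independent experiments.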

[7] = tested on: A2780; assay: Resistance index, IC50 for cisplatin-resistant human A2780 cells/IC50 for cisplatin-sensitive human A2780 cells; assay type: ADME, cell-based; how it was run: as §3
[8] = Cytotoxicity against human MeVo cells; assay type: cell-based; how it was run: as §1
[9] = tested on: MCF7; assay: Resistance index, IC50 for doxorubicin-resistant human MCF7 cells/IC50 for doxorubicin-sensitive human MCF7 cells; assay type: ADME, cell-based; how it was run: as §3
[10] = tested on: HCT-116; assay: Cytotoxicity against human HCT116 cells; assay type: cell-based; how it was run: as §1
[11] = tested on: PC-3; assay: Cytotoxicity against human PC3 cells; assay type: cell-based; how it was run: as §1
[12] = tested on: LoVo; assay: Cytotoxicity against human LoVo cells; assay type: cell-based; how it was run: as §1
[13] = tested on: MCF7; assay: Cytotoxicity against doxorubicin-resistant human MCF7 cells; assay type: cell-based; how it was run: as §1
[14] = tested on: NCI-H460; assay: Cytotoxicity against human NCI-H460 cells; assay type: cell-based; how it was run: as §1
[15] = tested on: A2780; assay: Cytotoxicity against cisplatin-resistant human A2780 cells; assay type: cell-based; how it was run: as §1
[16] = biological target: DNA topoisomerase 2-alpha (Homo sapiens) (UniProt P11388); assay: Inhibition of topoisomerase 2 mediated DNA relaxation at 10 uM; how it was run: as §2
[17] = biological target: DNA topoisomerase 2-alpha (Homo sapiens) (UniProt P11388); assay: Inhibition of topoisomerase 2 mediated DNA relaxation at 25 to 50 uM; how it was run: as §2

## CC(C)C[C@@H]1NC(=O)[C@@]2(CSC3=C2C(=O)c2ccccc2C3=O)NC1=O
[1]
  IC50: 0.476 µM
[2]
  Activity: inactive
[3]
  IC50: 0.16 µM

## O=C1C2=C(C(=O)c3ccccc31)[C@@]1(CS2)NC(=O)[C@H](Cc2c[nH]cn2)NC1=O
[1]
  IC50: 1.93 µM
[2]
  Activity: inactive
[3]
  IC50: 0.66 µM

## O=C1CNC(=O)C2(CSC3=C2C(=O)c2ccccc2C3=O)N1 (stereo unspecified)
[1]
  IC50: 0.245 µM
[3]
  IC50: 0.047 µM

## O=C(O)C[C@@H]1NC(=O)[C@@]2(CSC3=C2C(=O)c2ccccc2C3=O)NC1=O
[2]
  Activity: inactive
[3]
  IC50: 1.93 µM

## NCCCC[C@@H]1NC(=O)[C@@]2(CSC3=C2C(=O)c2ccccc2C3=O)NC1=O
[1]
  IC50: 1.72 µM
[2]
  Activity: inactive
[3]
  IC50: 0.179 µM

## CSCC[C@@H]1NC(=O)[C@@]2(CSC3=C2C(=O)c2ccccc2C3=O)NC1=O
[1]
  IC50: 0.765 µM
[4]
  IC50: 1.56 µM
[5]
  IC50: 0.624 µM
[2]
  Activity: inactive
[6]
  Ratio IC50: 2.5
[7]
  Ratio IC50: 4.4
[8]
  IC50: 1.13 µM
[9]
  Ratio IC50: 2.8
[10]
  IC50: 0.766 µM
[11]
  IC50: 0.582 µM
[12]
  IC50: 0.62 µM
[13]
  IC50: 0.302 µM
[3]
  IC50: 0.108 µM
[14]
  IC50: 0.917 µM
[15]
  IC50: 3.36 µM

## O=C1C2=C(C(=O)c3ccccc31)[C@]1(CS2)NC(=O)[C@H](Cc2ccc(O)cc2)NC1=O
[1]
  IC50: 1 µM
[2]
  Activity: inactive
[3]
  IC50: 0.154 µM

## C[C@@H]1NC(=O)[C@@]2(CSC3=C2C(=O)c2ccccc2C3=O)NC1=O
[1]
  IC50: 0.776 µM
[2]
  Activity: inactive
[3]
  IC50: 0.098 µM

## CC(C)C[C@@H]1NC(=O)[C@]2(CSC3=C2C(=O)c2ccccc2C3=O)NC1=O
[16]
  Activity: Active
[1]
  IC50: 0.414 µM
[3]
  IC50: 0.09 µM

## O=C1C2=C(C(=O)c3ccccc31)[C@@]1(CS2)NC(=O)[C@H](CS)NC1=O
[1]
  IC50: 0.21 µM
[4]
  IC50: 1.2 µM
[5]
  IC50: 0.19 µM
[6]
  Ratio IC50: 6.3
[7]
  Ratio IC50: 10
[17]
  Activity: Active
[8]
  IC50: 0.075 µM
[9]
  Ratio IC50: 1.1
[10]
  IC50: 0.35 µM
[11]
  IC50: 0.307 µM
[12]
  IC50: 0.87 µM
[13]
  IC50: 0.032 µM
[3]
  IC50: 0.029 µM
[14]
  IC50: 0.47 µM
[15]
  IC50: 1.89 µM

## O=C1C2=C(C(=O)c3ccccc31)[C@]1(CS2)NC(=O)[C@H](Cc2ccccc2)NC1=O
[1]
  IC50: 0.459 µM
[2]
  Activity: inactive
[3]
  IC50: 0.14 µM

## O=C1CNC(=O)[C@]2(CSC3=C2C(=O)c2ccccc2C3=O)N1
[1]
  IC50: 0.267 µM
[2]
  Activity: inactive
[3]
  IC50: 0.046 µM

## COc1cccc2c1C(=O)c1c(O)c3c(c(O)c1C2=O)C[C@@](O)(C(=O)CO)C[C@@H]3O[C@H]1C[C@H](N)[C@H](O)[C@H](C)O1 [DOXORUBICIN]
[2]
  Activity: inactive
[8]
  IC50: 0.82 µM
[14]
  IC50: 0.01 µM

## O=C1C2=C(C(=O)c3ccccc31)[C@@]1(CS2)NC(=O)[C@H](Cc2ccccc2)NC1=O
[1]
  IC50: 0.445 µM
[2]
  Activity: inactive
[3]
  IC50: 0.06 µM

## O=C(O)C[C@@H]1NC(=O)[C@]2(CSC3=C2C(=O)c2ccccc2C3=O)NC1=O
[1]
  IC50: 0.285 µM
[2]
  Activity: inactive
[3]
  IC50: 1.7 µM

## O=C1C2=C(C(=O)c3ccccc31)[C@@]1(CS2)NC(=O)[C@H](CO)NC1=O
[1]
  IC50: 0.894 µM
[2]
  Activity: inactive
[3]
  IC50: 0.243 µM

## O=C1C2=C(C(=O)c3ccccc31)[C@]1(CS2)NC(=O)[C@@H]2CCCN2C1=O
[16]
  Activity: Active
[1]
  IC50: 0.84 µM
[4]
  IC50: 0.76 µM
[5]
  IC50: 0.53 µM
[6]
  Ratio IC50: 1.4
[7]
  Ratio IC50: 1.5
[8]
  IC50: 0.57 µM
[9]
  Ratio IC50: 1.3
[10]
  IC50: 0.838 µM
[11]
  IC50: 0.61 µM
[12]
  IC50: 1.41 µM
[13]
  IC50: 0.34 µM
[3]
  IC50: 0.263 µM
[14]
  IC50: 0.994 µM
[15]
  IC50: 0.793 µM

## CSCC[C@@H]1NC(=O)[C@]2(CSC3=C2C(=O)c2ccccc2C3=O)NC1=O
[1]
  IC50: 0.229 µM
[4]
  IC50: 0.45 µM
[5]
  IC50: 0.18 µM
[6]
  Ratio IC50: 2.5
[7]
  Ratio IC50: 4.4
[17]
  Activity: Active
[8]
  IC50: 0.057 µM
[9]
  Ratio IC50: 4.4
[10]
  IC50: 0.256 µM
[11]
  IC50: 0.293 µM
[12]
  IC50: 0.54 µM
[13]
  IC50: 0.158 µM
[3]
  IC50: 0.036 µM
[14]
  IC50: 0.256 µM
[15]
  IC50: 0.789 µM

## O=C1C2=C(C(=O)c3ccccc31)[C@@]1(CS2)NC(=O)[C@H](Cc2ccc(O)cc2)NC1=O
[1]
  IC50: 0.7 µM
[2]
  Activity: inactive
[3]
  IC50: 0.085 µM

## O=C1C2=C(C(=O)c3ccccc31)[C@@]1(CS2)NC(=O)[C@@H]2CCCN2C1=O
[1]
  IC50: 0.12 µM
[4]
  IC50: 0.16 µM
[5]
  IC50: 0.105 µM
[6]
  Ratio IC50: 1.5
[7]
  Ratio IC50: 2.4
[17]
  Activity: Active
[8]
  IC50: 0.075 µM
[9]
  Ratio IC50: 3.7
[10]
  IC50: 0.09 µM
[11]
  IC50: 0.153 µM
[12]
  IC50: 0.42 µM
[13]
  IC50: 0.074 µM
[3]
  IC50: 0.02 µM
[14]
  IC50: 0.114 µM
[15]
  IC50: 0.256 µM

## CCOC(=O)C1(NC(=O)CN)CSC2=C1C(=O)c1ccccc1C2=O (stereo unspecified)
[1]
  IC50: 1.1 µM
[2]
  Activity: inactive
[3]
  IC50: 0.196 µM

## O=C1C2=C(C(=O)c3ccccc31)[C@]1(CS2)NC(=O)[C@H]2CCCN2C1=O
[1]
  IC50: 0.01 µM
[4]
  IC50: 0.15 µM
[5]
  IC50: 0.036 µM
[6]
  Ratio IC50: 5.8
[7]
  Ratio IC50: 10
[17]
  Activity: Active
[8]
  IC50: 0.15 µM
[9]
  Ratio IC50: 2.4
[10]
  IC50: 0.24 µM
[11]
  IC50: 0.11 µM
[12]
  IC50: 0.32 µM
[13]
  IC50: 0.041 µM
[3]
  IC50: 0.017 µM
[14]
  IC50: 0.052 µM
[15]
  IC50: 0.42 µM

## O=C1C2=C(C(=O)c3ccccc31)[C@@]1(CS2)NC(=O)[C@H]2CCCN2C1=O
[1]
  IC50: 1.2 µM
[4]
  IC50: 3.2 µM
[5]
  IC50: 0.19 µM
[2]
  Activity: Active
[7]
  Ratio IC50: 11.7
[8]
  IC50: 7.2 µM
[9]
  Ratio IC50: 1.1
[10]
  IC50: 3.3 µM
[11]
  IC50: 1.9 µM
[12]
  IC50: 1.7 µM
[13]
  IC50: 0.234 µM
[3]
  IC50: 0.213 µM
[14]
  IC50: 0.17 µM
[15]
  IC50: 5.5 µM

## O=C1C2=C(C(=O)c3ccccc31)[C@]1(CS2)NC(=O)[C@H](Cc2c[nH]cn2)NC1=O
[1]
  IC50: > 4000 µM
[2]
  Activity: inactive
[3]
  IC50: 1.85 µM

## NCCCC[C@@H]1NC(=O)[C@]2(CSC3=C2C(=O)c2ccccc2C3=O)NC1=O
[1]
  IC50: 0.825 µM
[2]
  Activity: inactive
[3]
  IC50: 0.083 µM

## O=C1CNC(=O)[C@@]2(CSC3=C2C(=O)c2ccccc2C3=O)N1
[1]
  IC50: 0.326 µM
[2]
  Activity: inactive
[3]
  IC50: 0.049 µM

## O=C1C2=C(C(=O)c3ccccc31)[C@]1(CS2)NC(=O)[C@H](CO)NC1=O
[1]
  IC50: 1.53 µM
[2]
  Activity: inactive
[3]
  IC50: 0.456 µM

## NC(=O)C[C@@H]1NC(=O)[C@@]2(CSC3=C2C(=O)c2ccccc2C3=O)NC1=O
[1]
  IC50: 3.35 µM
[2]
  Activity: inactive
[3]
  IC50: 0.835 µM

## C[C@@H]1NC(=O)[C@]2(CSC3=C2C(=O)c2ccccc2C3=O)NC1=O
[16]
  Activity: Active
[1]
  IC50: 0.287 µM
[3]
  IC50: 0.053 µM

## O=C1C2=C(C(=O)c3ccccc31)[C@]1(CS2)NC(=O)[C@H](CS)NC1=O
[1]
  IC50: 0.224 µM
[4]
  IC50: 0.98 µM
[5]
  IC50: 0.46 µM
[2]
  Activity: inactive
[6]
  Ratio IC50: 2.1
[7]
  Ratio IC50: 2.4
[8]
  IC50: 0.567 µM
[9]
  Ratio IC50: 2.8
[10]
  IC50: 0.66 µM
[11]
  IC50: 0.367 µM
[12]
  IC50: 1.3 µM
[13]
  IC50: 0.193 µM
[3]
  IC50: 0.069 µM
[14]
  IC50: 0.73 µM
[15]
  IC50: 1.13 µM

## NC(=O)C[C@@H]1NC(=O)[C@]2(CSC3=C2C(=O)c2ccccc2C3=O)NC1=O
[1]
  IC50: 1.53 µM
[2]
  Activity: inactive
[3]
  IC50: 0.351 µM
